In ChEMBL document CHEMBL3864121, “Development of ebsulfur analogues as potent antibacterials against methicillin-resistant Staphylococcus aureus” (Bioorg Med Chem, 2016):
Activity calls are given as the source filed them. The calls are words filed in the database; no cut-off is given here.

Key:
Staphylococcus aureus [1] = experiment: Bacteriostatic activity against methicillin-resistant Staphylococcus aureus S22 at 0.5 times MIC measured up to 3 to 6 hrs by time kill analysis; assay type: functional
Staphylococcus aureus [2] = experiment: Bacteriostatic activity against methicillin-resistant Staphylococcus aureus S22 at MIC measured up to 3 to 6 hrs by time kill analysis; assay type: functional
Staphylococcus aureus [3] = experiment: Bacteriostatic activity against methicillin-resistant Staphylococcus aureus S22 at 4 times MIC measured after 24 hrs by time kill analysis; assay type: functional
Staphylococcus aureus [4] = experiment: Antibiofilm activity against methicillin-sensitive Staphylococcus aureus ATCC 6538 assessed as reduction of biofilm at […] ug/ml measured after 24 hrs by crystal violet staining based method relative to control; assay type: functional; parameters: scale not given: the % may be the effect or the level left
[5] = Cytotoxicity against mouse RBCs assessed as hemolysis up to […] measured after 1 hr; assay type: toxicity, Erythrocyte; details: mouse red blood cells, read-out: Activity
Mus musculus = organism: Mus musculus; experiment: Cytotoxicity against mouse RBCs assessed as hemolysis at 0.24 to 31.2 ug/ml measured after 1 hr; assay type: toxicity; details: erythrocyte
Method in brief: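 Murine red blood cells were exposed to compounds at various concentrations, with amikacin as a control. Percent hemolysis was scored against untreated cells (0%) and 1% Triton X (100%).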

[6] = tested on: Staphylococcus epidermidis RP62A; experiment: Inhibition of thioredoxin reductase in Staphylococcus epidermidis ATCC 35984 assessed as induction of ROS production at 1 to 4 times MIC measured after 1 hr by DCFH-DA staining-based fluorescence microscopic analysis
Method in brief: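 Untreated cells served as the negative control and 1 mM H2O2 as the positive control. Cells were stained with DCFH-DA (40 µg/mL) and ROS were visualized by fluorescence microscopy.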

Staphylococcus aureus [7] = experiment: Antibacterial activity against methicillin-resistant Staphylococcus aureus S22 using 1 10^6CFU/ml measured after overnight incubation by broth double-dilution method; assay type: functional

O=c1c2ccccc2sn1-c1ccccc1
Activity (Staphylococcus aureus [1]): Active
Activity (Staphylococcus aureus [2]): Active
Activity (Staphylococcus aureus [3]): Active
Activity (Staphylococcus aureus [4]): 40%
hemolysis at 1 h [5]: ≤ 20%
Activity (Mus musculus): Non-Toxic
Activity [6]: Active
Activity (Staphylococcus aureus [7]): Active
